Data on one molecule can be found in PubChem BioAssay AID652203 (Vanderbilt Specialized Chemistry Center, 2013).

Active and inactive are the calls of the source. The rule behind the calls is not given here.

The target in this experiment is Metabotropic glutamate receptor 7 (Rattus norvegicus) (UniProt P35400). The experiment in a line: mGlu7 modulation of L-AP4 calcium response, selectivity assay for mGlu5 silent allosteric modulator project, cell-based, rat, TRex293, Galpha15, Fluo4 calcium (AID 652203). The following applies: rmGlu7+Galpha15 TRex293, L-AP4 calcium Fluo4 fold shift; at 10 µM. Put shortly:
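Material: Rat mGlu7 co-expressed with Galpha15 in TRex293 cells | Buffer or medium: Probenecid-containing assay buffer at pH 7.4 | Times: Compound added at 20 s, L-AP4 added at 80 s | Reagent: L-AP4, 3.9 µM–1 mM, 9 concentrations | Technique: Fluo4 fluorescence measuring intracellular calcium | Compound dosing: Single test-compound dose of 10 µM, 1% DMSO final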

Metabotropic glutamate receptor 7 (Rattus norvegicus), sequence (P35400 whole entry, looked up): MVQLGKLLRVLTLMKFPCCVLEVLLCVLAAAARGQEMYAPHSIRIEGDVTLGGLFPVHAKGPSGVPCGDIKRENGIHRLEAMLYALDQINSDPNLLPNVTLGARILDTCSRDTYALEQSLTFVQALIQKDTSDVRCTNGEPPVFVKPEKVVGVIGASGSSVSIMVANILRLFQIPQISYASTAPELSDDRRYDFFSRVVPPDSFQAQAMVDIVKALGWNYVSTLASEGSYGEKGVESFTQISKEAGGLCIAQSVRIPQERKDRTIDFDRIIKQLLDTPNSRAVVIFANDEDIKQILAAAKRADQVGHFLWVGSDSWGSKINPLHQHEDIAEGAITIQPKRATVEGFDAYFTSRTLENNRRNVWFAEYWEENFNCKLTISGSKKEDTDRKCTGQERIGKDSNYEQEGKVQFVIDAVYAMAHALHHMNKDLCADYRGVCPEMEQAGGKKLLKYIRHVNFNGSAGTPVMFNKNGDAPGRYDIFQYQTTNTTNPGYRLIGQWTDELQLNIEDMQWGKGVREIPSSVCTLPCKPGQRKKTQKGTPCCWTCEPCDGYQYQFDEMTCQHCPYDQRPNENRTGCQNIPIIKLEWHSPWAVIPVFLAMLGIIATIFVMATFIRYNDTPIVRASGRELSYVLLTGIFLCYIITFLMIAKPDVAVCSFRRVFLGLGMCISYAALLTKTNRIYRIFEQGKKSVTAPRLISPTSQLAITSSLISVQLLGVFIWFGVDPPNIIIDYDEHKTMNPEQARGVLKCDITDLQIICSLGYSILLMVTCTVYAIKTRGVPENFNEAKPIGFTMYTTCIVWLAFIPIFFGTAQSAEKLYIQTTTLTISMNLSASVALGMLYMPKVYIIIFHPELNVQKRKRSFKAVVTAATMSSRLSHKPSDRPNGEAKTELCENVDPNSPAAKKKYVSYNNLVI

As for `O=C(c1ccc(C#Cc2cccc(F)c2)cn1)N1CC2CC2C1` (stereo unspecified), the fold shift of L-AP4 EC50 was 0.696 (inactive).
